Data as given in ChEMBL document CHEMBL1138520, “Molecular and conformational determinants of pituitary adenylate cyclase-activating polypeptide (PACAP) for activation of the PAC1 receptor” (J Med Chem, 2009).
Where a SMILES comes first, the peptide text is derived from it.

What was measured:
[1] = molecular target: T1, Pituitary adenylate cyclase-activating polypeptide type I receptor (Homo sapiens, UniProt P41586); test: Displacement of [125I]Ac-PACAP27 from human recombinant PAC1 receptor expressed in CHO cells by gamma- counter; type: cell-based
Target sequence in this assay (P41586 whole entry): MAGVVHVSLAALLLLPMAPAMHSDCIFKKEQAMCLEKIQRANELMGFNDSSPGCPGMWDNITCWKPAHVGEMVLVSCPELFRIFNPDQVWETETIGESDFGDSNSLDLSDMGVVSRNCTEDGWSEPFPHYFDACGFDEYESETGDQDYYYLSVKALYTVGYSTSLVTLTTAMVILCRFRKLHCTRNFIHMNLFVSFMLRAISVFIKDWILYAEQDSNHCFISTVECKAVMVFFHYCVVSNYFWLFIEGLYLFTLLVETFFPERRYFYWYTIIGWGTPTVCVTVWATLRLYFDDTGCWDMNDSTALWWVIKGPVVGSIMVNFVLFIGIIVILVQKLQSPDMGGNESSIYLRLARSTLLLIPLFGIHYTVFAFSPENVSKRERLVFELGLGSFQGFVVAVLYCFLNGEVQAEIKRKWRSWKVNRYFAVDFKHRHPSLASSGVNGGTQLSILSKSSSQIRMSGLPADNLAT

[2] = molecular target: T1, Pituitary adenylate cyclase-activating polypeptide type I receptor; test: Agonist activity at human recombinant PAC1 receptor expressed in CHO cells assessed as PACAP38-induced calcium mobilization by FLIPR assay relative to PACAP38; type: functional, cell-based
Procedure, shortened: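 CHO cells stably expressing recombinant human PAC1, plated 24 h before assay, loaded with fluo-4 AM for 60 min at 37 °C in the dark, then rinsed into HBSS for 15 min at 37 °C. Peptide was added 18 s into a 150 s read (ex 480/em 525 nm), at final concentrations of 1 × 10-12 to 1 × 10^-5 M. Response was normalised to 1 × 10^-5 M PACAP38 on each plate. EC50 and efficacy came from nonlinear regression; 4-10 independent assays in duplicate.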
Target sequence in this assay (P41586 21-468 limits assumed): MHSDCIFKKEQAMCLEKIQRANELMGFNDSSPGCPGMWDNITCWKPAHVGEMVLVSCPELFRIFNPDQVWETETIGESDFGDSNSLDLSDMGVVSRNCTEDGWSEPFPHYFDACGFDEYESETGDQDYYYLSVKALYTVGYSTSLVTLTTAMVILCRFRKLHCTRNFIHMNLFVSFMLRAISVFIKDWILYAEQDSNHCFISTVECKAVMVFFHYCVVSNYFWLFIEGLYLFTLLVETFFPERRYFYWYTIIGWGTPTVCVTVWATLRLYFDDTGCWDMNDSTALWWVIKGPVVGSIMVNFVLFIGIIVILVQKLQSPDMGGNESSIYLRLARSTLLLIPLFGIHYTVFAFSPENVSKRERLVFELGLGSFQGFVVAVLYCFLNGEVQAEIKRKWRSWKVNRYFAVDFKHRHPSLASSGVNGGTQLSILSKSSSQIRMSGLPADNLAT

Row | Compound | IC50 [1] | Emax [2]
1 | CC[C@@H](C)[C@@H](NC(=O)CNC(=O)[C@H](CC(=O)O)NC(=O)[C@H](CO)NC(=O)[C@@H](N)Cc1cnc[nH]1)C(=O)N[C@@H](Cc1ccccc1)C(=O)N[C@H](C(=O)N[C@@H](CC(=O)O)C(=O)N[C@@H](CO)C(=O)N[C@@H](Cc1ccc(O)cc1)C(=O)N[C@@H](CO)C(=O)N[C@@H](CCCNC(=N)N)C(=O)N[C@@H](Cc1ccc(O)cc1)C(=O)N[C@@H](CCCNC(=N)N)C(=O)N[C@@H](CCCCN)C(=O)N[C@@H](CCC(N)=O)C(=O)N[C@@H](CCSC)C(=O)N[C@@H](C)C(=O)N[C@H](C(=O)N[C@@H](CCCCN)C(=O)N[C@@H](CCCCN)C(=O)N[C@@H](Cc1ccc(O)cc1)C(=O)N[C@@H](CC(C)C)C(=O)N[C@@H](C)C(=O)N[C@@H](C)C(=O)N[C@H](C(=O)N[C@@H](CC(C)C)C(=O)NCC(=O)N[C@@H](CCCCN)C(=O)N[C@@H](CCCNC(=N)N)C(=O)N[C@@H](Cc1ccc(O)cc1)C(=O)N[C@@H](CCCCN)C(=O)N[C@@H](CCC(N)=O)C(=O)N[C@@H](CCCNC(=N)N)C(=O)N[C@H](C(=O)N[C@@H](CCCCN)C(=O)N[C@@H](CC(N)=O)C(=O)N[C@@H](CCCCN)C(N)=O)C(C)C)C(C)C)C(C)C)[C@@H](C)O | 122 nM | –
2 | CC[C@H](C)[C@H](NC(=O)CNC(=O)[C@H](CC(=O)O)NC(=O)[C@H](CO)NC(=O)[C@@H](N)Cc1cn(C)cn1)C(=O)N[C@@H](Cc1ccccc1)C(=O)N[C@H](C(=O)N[C@@H](CC(=O)O)C(=O)N[C@@H](CO)C(=O)N[C@@H](Cc1ccc(O)cc1)C(=O)N[C@@H](CO)C(=O)N[C@@H](CCCNC(=N)N)C(=O)N[C@@H](Cc1ccc(O)cc1)C(=O)N[C@@H](CCCNC(=N)N)C(=O)N[C@@H](CCCCN)C(=O)N[C@@H](CCC(N)=O)C(=O)N[C@@H](CCSC)C(=O)N[C@@H](C)C(=O)N[C@H](C(=O)N[C@@H](CCCCN)C(=O)N[C@@H](CCCCN)C(=O)N[C@@H](Cc1ccc(O)cc1)C(=O)N[C@@H](CC(C)C)C(=O)N[C@@H](C)C(=O)N[C@@H](C)C(=O)N[C@H](C(=O)N[C@@H](CC(C)C)C(N)=O)C(C)C)C(C)C)[C@@H](C)O | – | 31.9%
3 | CC[C@H](C)[C@H](NC(=O)CNC(=O)[C@H](CC(=O)O)NC(=O)[C@H](CO)NC(=O)[C@@H](N)Cc1cncn1C)C(=O)N[C@@H](Cc1ccccc1)C(=O)N[C@H](C(=O)N[C@@H](CC(=O)O)C(=O)N[C@@H](CO)C(=O)N[C@@H](Cc1ccc(O)cc1)C(=O)N[C@@H](CO)C(=O)N[C@@H](CCCNC(=N)N)C(=O)N[C@@H](Cc1ccc(O)cc1)C(=O)N[C@@H](CCCNC(=N)N)C(=O)N[C@@H](CCCCN)C(=O)N[C@@H](CCC(N)=O)C(=O)N[C@@H](CCSC)C(=O)N[C@@H](C)C(=O)N[C@H](C(=O)N[C@@H](CCCCN)C(=O)N[C@@H](CCCCN)C(=O)N[C@@H](Cc1ccc(O)cc1)C(=O)N[C@@H](CC(C)C)C(=O)N[C@@H](C)C(=O)N[C@@H](C)C(=O)N[C@H](C(=O)N[C@@H](CC(C)C)C(=O)NCC(=O)N[C@@H](CCCCN)C(=O)N[C@@H](CCCNC(=N)N)C(=O)N[C@@H](Cc1ccc(O)cc1)C(=O)N[C@@H](CCCCN)C(=O)N[C@@H](CCC(N)=O)C(=O)N[C@@H](CCCNC(=N)N)C(=O)N[C@H](C(=O)N[C@@H](CCCCN)C(=O)N[C@@H](CC(N)=O)C(=O)N[C@@H](CCCCN)C(N)=O)C(C)C)C(C)C)C(C)C)[C@@H](C)O | – | 87.6%
4 | CC[C@H](C)[C@@H](NC(=O)CNC(=O)[C@H](CC(=O)O)NC(=O)[C@H](CO)NC(=O)[C@@H](N)Cc1cnc[nH]1)C(=O)N[C@@H](Cc1ccccc1)C(=O)N[C@H](C(=O)N[C@@H](CC(=O)O)C(=O)N[C@@H](CO)C(=O)N[C@@H](Cc1ccc(O)cc1)C(=O)N[C@@H](CO)C(=O)N[C@@H](CCCNC(=N)N)C(=O)N[C@@H](Cc1ccc(O)cc1)C(=O)N[C@@H](CCCNC(=N)N)C(=O)N[C@@H](CCCCN)C(=O)N[C@@H](CCC(N)=O)C(=O)N[C@@H](CCSC)C(=O)N[C@@H](C)C(=O)N[C@H](C(=O)N[C@@H](CCCCN)C(=O)N[C@@H](CCCCN)C(=O)N[C@@H](Cc1ccc(O)cc1)C(=O)N[C@@H](CC(C)C)C(=O)N[C@@H](C)C(=O)N[C@@H](C)C(=O)N[C@H](C(=O)N[C@@H](CC(C)C)C(=O)NCC(=O)N[C@@H](CCCCN)C(=O)N[C@@H](CCCNC(=N)N)C(=O)N[C@@H](Cc1ccc(O)cc1)C(=O)N[C@@H](CCCCN)C(=O)N[C@@H](CCC(N)=O)C(=O)N[C@@H](CCCNC(=N)N)C(=O)N[C@H](C(=O)N[C@@H](CCCCN)C(=O)N[C@@H](CC(N)=O)C(=O)N[C@@H](CCCCN)C(N)=O)C(C)C)C(C)C)C(C)C)[C@@H](C)O | – | 76.2%
5 | CC[C@H](C)[C@H](NC(=O)CNC(=O)[C@H](CC(=O)O)NC(=O)[C@H](CO)NC(=O)[C@H](C)N)C(=O)N[C@@H](Cc1ccccc1)C(=O)N[C@H](C(=O)N[C@@H](CC(=O)O)C(=O)N[C@@H](CO)C(=O)N[C@@H](Cc1ccc(O)cc1)C(=O)N[C@@H](CO)C(=O)N[C@@H](CCCNC(=N)N)C(=O)N[C@@H](Cc1ccc(O)cc1)C(=O)N[C@@H](CCCNC(=N)N)C(=O)N[C@@H](CCCCN)C(=O)N[C@@H](CCC(N)=O)C(=O)N[C@@H](CCSC)C(=O)N[C@@H](C)C(=O)N[C@H](C(=O)N[C@@H](CCCCN)C(=O)N[C@@H](CCCCN)C(=O)N[C@@H](Cc1ccc(O)cc1)C(=O)N[C@@H](CC(C)C)C(=O)N[C@@H](C)C(=O)N[C@@H](C)C(=O)N[C@H](C(=O)N[C@@H](CC(C)C)C(=O)NCC(=O)N[C@@H](CCCCN)C(=O)N[C@@H](CCCNC(=N)N)C(=O)N[C@@H](Cc1ccc(O)cc1)C(=O)N[C@@H](CCCCN)C(=O)N[C@@H](CCC(N)=O)C(=O)N[C@@H](CCCNC(=N)N)C(=O)N[C@H](C(=O)N[C@@H](CCCCN)C(=O)N[C@@H](CC(N)=O)C(=O)N[C@@H](CCCCN)C(N)=O)C(C)C)C(C)C)C(C)C)[C@@H](C)O (H-ASDGIFTDSYSRYRKQMAVKKYLAAVLGKRYKQRVKNK-NH2) | – | 82.6%
6 | CC[C@H](C)[C@H](NC(=O)CNC(=O)[C@H](CC(=O)O)NC(=O)[C@H](CO)NC(=O)[C@@H](N)Cc1cnc[nH]1)C(=O)N[C@@H](Cc1ccccc1)C(=O)N[C@@H](C(=O)N[C@@H](CC(=O)O)C(=O)N[C@@H](CO)C(=O)N[C@@H](Cc1ccc(O)cc1)C(=O)N[C@@H](CO)C(=O)N[C@@H](CCCNC(=N)N)C(=O)N[C@@H](Cc1ccc(O)cc1)C(=O)N[C@@H](CCCNC(=N)N)C(=O)N[C@@H](CCCCN)C(=O)N[C@@H](CCC(N)=O)C(=O)N[C@@H](CCSC)C(=O)N[C@@H](C)C(=O)N[C@H](C(=O)N[C@@H](CCCCN)C(=O)N[C@@H](CCCCN)C(=O)N[C@@H](Cc1ccc(O)cc1)C(=O)N[C@@H](CC(C)C)C(=O)N[C@@H](C)C(=O)N[C@@H](C)C(=O)N[C@H](C(=O)N[C@@H](CC(C)C)C(=O)NCC(=O)N[C@@H](CCCCN)C(=O)N[C@@H](CCCNC(=N)N)C(=O)N[C@@H](Cc1ccc(O)cc1)C(=O)N[C@@H](CCCCN)C(=O)N[C@@H](CCC(N)=O)C(=O)N[C@@H](CCCNC(=N)N)C(=O)N[C@H](C(=O)N[C@@H](CCCCN)C(=O)N[C@@H](CC(N)=O)C(=O)N[C@@H](CCCCN)C(N)=O)C(C)C)C(C)C)C(C)C)[C@@H](C)O | – | 63.3%
7 | CC[C@H](C)[C@H](NC(=O)CNC(=O)[C@H](CC(=O)O)NC(=O)[C@H](CO)NC(=O)[C@@H](N)Cc1cnc[nH]1)C(=O)N[C@@H](Cc1ccccc1)C(=O)N[C@H](C(=O)N[C@@H](CC(=O)O)C(=O)N[C@@H](CO)C(=O)N[C@@H](Cc1ccc(O)cc1)C(=O)N[C@@H](CO)C(=O)N[C@@H](CCCNC(=N)N)C(=O)N[C@@H](Cc1ccc(O)cc1)C(=O)N[C@@H](CCCNC(=N)N)C(=O)N[C@@H](CCCCN)C(=O)N[C@@H](CCC(N)=O)C(=O)N[C@@H](CCSC)C(=O)N[C@@H](C)C(=O)N[C@H](C(=O)N[C@@H](CCCCN)C(=O)N[C@@H](CCCCN)C(=O)N[C@@H](Cc1ccc(O)cc1)C(=O)N[C@@H](CC(C)C)C(=O)N[C@@H](C)C(=O)N[C@@H](C)C(=O)N[C@H](C(=O)N[C@@H](CC(C)C)C(=O)NCC(=O)N[C@@H](CCCCN)C(=O)N[C@@H](CCCNC(=N)N)C(=O)N[C@@H](Cc1ccc(O)cc1)C(=O)N[C@@H](CCCCN)C(=O)N[C@@H](CCC(N)=O)C(=O)N[C@@H](CCCNC(=N)N)C(=O)N[C@H](C(=O)N[C@@H](CCCCN)C(=O)N[C@@H](CC(N)=O)C(=O)N[C@@H](CCCCN)C(N)=O)C(C)C)C(C)C)C(C)C)[C@@H](C)O | – | 100%
8 | CC[C@H](C)[C@H](NC(=O)CNC(=O)[C@H](CC(=O)O)NC(=O)[C@H](CO)NC(=O)[C@@H](N)Cc1cn(C)cn1)C(=O)N[C@@H](Cc1ccccc1)C(=O)N[C@H](C(=O)N[C@@H](CC(=O)O)C(=O)N[C@@H](CO)C(=O)N[C@@H](Cc1ccc(O)cc1)C(=O)N[C@@H](CO)C(=O)N[C@@H](CCCNC(=N)N)C(=O)N[C@@H](Cc1ccc(O)cc1)C(=O)N[C@@H](CCCNC(=N)N)C(=O)N[C@@H](CCCCN)C(=O)N[C@@H](CCC(N)=O)C(=O)N[C@@H](CCSC)C(=O)N[C@@H](C)C(=O)N[C@H](C(=O)N[C@@H](CCCCN)C(=O)N[C@@H](CCCCN)C(=O)N[C@@H](Cc1ccc(O)cc1)C(=O)N[C@@H](CC(C)C)C(=O)N[C@@H](C)C(=O)N[C@@H](C)C(=O)N[C@H](C(=O)N[C@@H](CC(C)C)C(=O)NCC(=O)N[C@@H](CCCCN)C(=O)N[C@@H](CCCNC(=N)N)C(=O)N[C@@H](Cc1ccc(O)cc1)C(=O)N[C@@H](CCCCN)C(=O)N[C@@H](CCC(N)=O)C(=O)N[C@@H](CCCNC(=N)N)C(=O)N[C@H](C(=O)N[C@@H](CCCCN)C(=O)N[C@@H](CC(N)=O)C(=O)N[C@@H](CCCCN)C(N)=O)C(C)C)C(C)C)C(C)C)[C@@H](C)O | – | 18.2%
